Activity calls are given as the source filed them. No cut-off for these calls is given here.
Tests used:
[1] = biological target: T1, Vascular endothelial growth factor receptor 2 (Homo sapiens, UniProt P35968); test: Inhibition of recombinant VEGFR2 using poly(Glu,Tyr)4 as substrate assessed as inhibition of [33P]Phosphate incorporation into substrate after 80 mins by scintillation counting
Focal adhesion kinase 1 [2] = biological target: T2, Focal adhesion kinase 1 (Homo sapiens, UniProt Q05397); test: Inhibition of recombinant FAK using poly(Glu,Tyr)4 as substrate assessed as inhibition of [33P]Phosphate incorporation into substrate at <10 uM after 80 mins by scintillation counting
Outline: (§1)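 FAK and VEGF-R2 were each tested as recombinant kinase with poly(Glu,Tyr)4:1 substrate at 125 ng/50 µL and [33P]-ATP (about 5×10^5 cpm/well). Buffer was 60 mM HEPES-NaOH pH 7.5 with 3 mM MgCl2 and 3 mM MnCl2. Reactions ran 80 min at 30 °C and were quenched with 2% phosphoric acid and washed with 0.9% NaCl. Scintillation counts were normalised between no-enzyme and uninhibited controls.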

[3] = biological target: Hepatocyte growth factor receptor (Homo sapiens) (UniProt P08581); test: Inhibition of recombinant MET at <10 uM by radiometric kinase assay
Outline: (§2)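 Recombinant kinases were tested in a radiometric 33P-ATP assay in 60 mM HEPES-NaOH pH 7.5 with 3 mM MgCl2 and 3 mM MnCl2, with compound added in 10% DMSO. Incubation was 80 min at 30 °C, stopped with 2% phosphoric acid and washed. 33P incorporation was scintillation-counted, and activity was scaled between no-enzyme and no-inhibitor controls.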

[4] = biological target: T3, NUAK family SNF1-like kinase 1 (Homo sapiens) (UniProt O60285); test: Inhibition of recombinant ARK5 at <10 uM by radiometric kinase assay; outline: as §2
T3 sequence (whole entry): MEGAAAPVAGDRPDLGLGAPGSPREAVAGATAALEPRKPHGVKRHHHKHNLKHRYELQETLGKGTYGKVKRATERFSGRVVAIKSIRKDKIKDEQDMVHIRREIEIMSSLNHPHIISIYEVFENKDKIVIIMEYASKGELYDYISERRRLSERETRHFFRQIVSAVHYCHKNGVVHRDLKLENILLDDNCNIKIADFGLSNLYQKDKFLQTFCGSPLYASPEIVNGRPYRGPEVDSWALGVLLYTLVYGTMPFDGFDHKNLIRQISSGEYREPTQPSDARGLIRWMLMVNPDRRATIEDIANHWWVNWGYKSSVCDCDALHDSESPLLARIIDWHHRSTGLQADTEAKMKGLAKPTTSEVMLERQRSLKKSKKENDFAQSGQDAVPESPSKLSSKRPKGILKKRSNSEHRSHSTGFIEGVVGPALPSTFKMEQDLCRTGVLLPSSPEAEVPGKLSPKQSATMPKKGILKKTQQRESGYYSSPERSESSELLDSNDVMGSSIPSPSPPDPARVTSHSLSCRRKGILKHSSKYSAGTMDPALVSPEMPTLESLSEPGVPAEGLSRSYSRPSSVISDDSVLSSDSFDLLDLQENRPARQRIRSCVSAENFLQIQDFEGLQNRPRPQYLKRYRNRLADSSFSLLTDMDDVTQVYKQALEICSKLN

Aurora kinase B [5] = biological target: T4, Aurora kinase B (Homo sapiens, UniProt Q96GD4); test: Inhibition of recombinant Aurora B using tetra(LRRWSLG) as substrate assessed as inhibition of [33P]Phosphate incorporation into substrate at <10 uM after 80 mins by scintillation counting
T4 sequence (Q96GD4 whole entry): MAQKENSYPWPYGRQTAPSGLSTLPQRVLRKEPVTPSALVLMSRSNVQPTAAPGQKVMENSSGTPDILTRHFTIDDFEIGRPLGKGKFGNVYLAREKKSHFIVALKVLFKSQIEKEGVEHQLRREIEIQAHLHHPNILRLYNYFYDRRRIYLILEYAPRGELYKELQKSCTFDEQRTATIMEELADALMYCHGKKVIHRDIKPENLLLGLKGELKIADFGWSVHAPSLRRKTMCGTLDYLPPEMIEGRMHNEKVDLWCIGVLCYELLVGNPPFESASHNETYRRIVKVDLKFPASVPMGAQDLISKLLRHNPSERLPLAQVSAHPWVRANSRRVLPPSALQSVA
Outline: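 Recombinant Aurora B was assayed with [33P]-ATP (about 5×10^5 cpm/well) and tetra(LRRWSLG) substrate at 500 ng/50 µL. Buffer was 60 mM HEPES-NaOH pH 7.5 with 3 mM MgCl2 and 3 mM MnCl2. Incubation ran 80 min at 30 °C and was stopped with 2% phosphoric acid, then washed with saline. Bound 33P was counted by scintillation, with activity normalised to no-enzyme (0%) and no-inhibitor (100%) controls.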

[6] = biological target: Proto-oncogene tyrosine-protein kinase Src (Homo sapiens) (UniProt P12931); test: Inhibition of recombinant SRC at <10 uM by radiometric kinase assay; outline: as §2
Aurora kinase B [7] = biological target: T4, Aurora kinase B; test: Inhibition of recombinant Aurora B using tetra(LRRWSLG) as substrate assessed as inhibition of [33P]Phosphate incorporation into substrate after 80 mins by scintillation counting
Focal adhesion kinase 1 [8] = biological target: T2, Focal adhesion kinase 1; test: Inhibition of recombinant FAK using poly(Glu,Tyr)4 as substrate assessed as inhibition of [33P]Phosphate incorporation into substrate after 80 mins by scintillation counting
Target sequence in this assay (Q05397 whole entry): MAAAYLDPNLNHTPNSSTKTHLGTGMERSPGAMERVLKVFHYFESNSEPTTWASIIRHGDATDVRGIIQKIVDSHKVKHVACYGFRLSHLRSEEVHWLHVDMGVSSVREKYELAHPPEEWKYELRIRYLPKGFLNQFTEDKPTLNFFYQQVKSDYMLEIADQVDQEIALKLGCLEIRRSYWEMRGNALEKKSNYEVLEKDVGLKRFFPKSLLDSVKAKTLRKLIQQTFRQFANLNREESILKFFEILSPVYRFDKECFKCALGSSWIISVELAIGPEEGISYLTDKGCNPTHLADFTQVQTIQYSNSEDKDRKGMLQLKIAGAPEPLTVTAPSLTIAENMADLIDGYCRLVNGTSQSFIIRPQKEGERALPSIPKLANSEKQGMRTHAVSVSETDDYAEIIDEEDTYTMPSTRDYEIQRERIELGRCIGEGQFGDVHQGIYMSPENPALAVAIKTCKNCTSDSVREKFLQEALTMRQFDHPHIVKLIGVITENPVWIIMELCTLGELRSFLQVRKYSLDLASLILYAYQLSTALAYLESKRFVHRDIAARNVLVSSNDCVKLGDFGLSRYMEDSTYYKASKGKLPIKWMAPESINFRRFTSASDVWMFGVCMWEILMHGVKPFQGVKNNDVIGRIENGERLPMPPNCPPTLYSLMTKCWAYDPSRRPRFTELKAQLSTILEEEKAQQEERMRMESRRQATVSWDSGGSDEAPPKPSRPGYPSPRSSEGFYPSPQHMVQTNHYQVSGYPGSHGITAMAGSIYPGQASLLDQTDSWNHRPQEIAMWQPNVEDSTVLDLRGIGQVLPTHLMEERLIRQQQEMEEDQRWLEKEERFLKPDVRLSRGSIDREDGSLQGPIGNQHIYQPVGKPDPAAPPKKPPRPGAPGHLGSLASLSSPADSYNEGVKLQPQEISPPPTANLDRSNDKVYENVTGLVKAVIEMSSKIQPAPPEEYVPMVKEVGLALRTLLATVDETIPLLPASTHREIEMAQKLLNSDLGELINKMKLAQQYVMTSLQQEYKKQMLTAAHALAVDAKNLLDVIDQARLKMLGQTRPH

[9] = biological target: T5, RAC-alpha serine/threonine-protein kinase (Homo sapiens, UniProt P31749); test: Inhibition of recombinant AKT1 using GSK3 as substrate assessed as inhibition of [33P]Phosphate incorporation into substrate at <10 uM after 80 mins by scintillation counting
Outline: (§3)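 Recombinant AKT1 was assayed radiometrically with [33P]-ATP (about 5×10^5 cpm/well) and GSK3(14-27) substrate at 2000 ng/50 µL. Buffer was 60 mM HEPES-NaOH pH 7.5 with 3 mM MgCl2 and 3 mM MnCl2, and compound was added in 10% DMSO. After 80 min at 30 °C the reaction was stopped with 2% phosphoric acid, washed with 0.9% NaCl and 33P incorporation counted by scintillation. Residual activity was set against no-enzyme and no-inhibitor controls.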

[10] = biological target: Tyrosine-protein kinase receptor UFO (Homo sapiens) (UniProt P30530); test: Inhibition of recombinant AXL at <10 uM by radiometric kinase assay; outline: as §2
[11] = biological target: T1, Vascular endothelial growth factor receptor 2; test: Inhibition of recombinant VEGFR2 using poly(Glu,Tyr)4 as substrate assessed as inhibition of [33P]Phosphate incorporation into substrate at <10 uM after 80 mins by scintillation counting; outline: as §1
[12] = biological target: T6, Serine/threonine-protein kinase PLK1 (Homo sapiens, UniProt P53350); test: Inhibition of recombinant PLK1 using RBERCHKtide as substrate assessed as inhibition of [33P]Phosphate incorporation into substrate at <10 uM after 80 mins by scintillation counting
Outline: (§4)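 PLK1 (recombinant) was phosphorylating RBER-CHKtide at 2000 ng/50 µL with [33P]-ATP (about 5×10^5 cpm/well). Buffer was 60 mM HEPES-NaOH pH 7.5 with 3 mM MgCl2 and 3 mM MnCl2. After 80 min at 30 °C, 2% phosphoric acid stopped the reaction and wells were washed with saline. Incorporated 33P was counted, with residual activity relative to enzyme-free and inhibitor-free controls.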

[13] = biological target: Insulin-like growth factor 1 receptor (Homo sapiens) (UniProt P08069); test: Inhibition of recombinant IGF1R at <10 uM by radiometric kinase assay; outline: as §2
Chain of Insulin-like growth factor 1 receptor (Homo sapiens) (P08069 31-736 limits assumed): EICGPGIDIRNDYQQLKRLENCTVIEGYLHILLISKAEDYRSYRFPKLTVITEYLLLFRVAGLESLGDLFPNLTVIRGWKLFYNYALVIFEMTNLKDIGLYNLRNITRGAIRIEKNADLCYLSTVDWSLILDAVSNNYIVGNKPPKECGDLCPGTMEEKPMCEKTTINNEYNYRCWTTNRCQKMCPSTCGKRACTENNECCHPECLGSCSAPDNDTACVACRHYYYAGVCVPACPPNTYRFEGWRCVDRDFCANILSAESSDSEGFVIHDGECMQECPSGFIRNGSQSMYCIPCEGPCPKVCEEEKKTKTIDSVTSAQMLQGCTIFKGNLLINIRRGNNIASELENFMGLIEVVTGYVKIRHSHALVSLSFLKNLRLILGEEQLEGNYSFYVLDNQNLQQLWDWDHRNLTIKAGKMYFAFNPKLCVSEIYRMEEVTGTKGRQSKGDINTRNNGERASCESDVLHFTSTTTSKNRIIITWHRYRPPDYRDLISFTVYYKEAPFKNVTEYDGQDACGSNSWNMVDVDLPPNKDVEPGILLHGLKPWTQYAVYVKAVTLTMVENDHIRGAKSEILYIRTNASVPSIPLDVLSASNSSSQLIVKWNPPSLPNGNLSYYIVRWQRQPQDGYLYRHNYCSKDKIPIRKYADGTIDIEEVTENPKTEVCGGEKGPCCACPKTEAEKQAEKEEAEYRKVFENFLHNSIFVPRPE
Chain of Insulin-like growth factor 1 receptor (Homo sapiens) (P08069 741-1367 limits assumed): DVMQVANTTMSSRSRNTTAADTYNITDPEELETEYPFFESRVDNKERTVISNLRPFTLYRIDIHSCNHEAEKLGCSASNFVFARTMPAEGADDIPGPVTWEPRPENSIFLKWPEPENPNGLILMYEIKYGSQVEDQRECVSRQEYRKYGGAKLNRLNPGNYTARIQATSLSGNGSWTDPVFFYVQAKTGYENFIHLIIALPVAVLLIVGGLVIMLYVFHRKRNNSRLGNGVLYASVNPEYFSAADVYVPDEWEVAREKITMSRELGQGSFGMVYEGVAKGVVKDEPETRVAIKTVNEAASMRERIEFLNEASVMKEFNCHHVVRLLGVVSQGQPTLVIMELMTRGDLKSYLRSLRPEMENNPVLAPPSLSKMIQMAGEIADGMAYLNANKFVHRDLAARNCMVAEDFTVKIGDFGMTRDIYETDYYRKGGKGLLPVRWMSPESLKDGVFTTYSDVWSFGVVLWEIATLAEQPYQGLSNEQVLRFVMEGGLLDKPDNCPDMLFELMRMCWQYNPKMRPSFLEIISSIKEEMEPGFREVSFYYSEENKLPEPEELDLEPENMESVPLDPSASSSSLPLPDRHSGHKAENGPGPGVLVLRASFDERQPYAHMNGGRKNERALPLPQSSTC

[14] = biological target: T5, RAC-alpha serine/threonine-protein kinase; test: Inhibition of recombinant AKT1 using GSK3 as substrate assessed as inhibition of [33P]Phosphate incorporation into substrate after 80 mins by scintillation counting
Outline: as §3, with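 “scintillation.” for “scintillation. Residual activity was set against no-enzyme and no-inhibitor controls.”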

[15] = biological target: T6, Serine/threonine-protein kinase PLK1; test: Inhibition of recombinant PLK1 using RBERCHKtide as substrate assessed as inhibition of [33P]Phosphate incorporation into substrate after 80 mins by scintillation counting; outline: as §4
[16] = biological target: Serine/threonine-protein kinase N1 (Homo sapiens) (UniProt Q16512); test: Inhibition of recombinant PRK1 at <10 uM by radiometric kinase assay; outline: as §2
Chain of Serine/threonine-protein kinase N1 (Homo sapiens) (Q16512 2-942 limits assumed): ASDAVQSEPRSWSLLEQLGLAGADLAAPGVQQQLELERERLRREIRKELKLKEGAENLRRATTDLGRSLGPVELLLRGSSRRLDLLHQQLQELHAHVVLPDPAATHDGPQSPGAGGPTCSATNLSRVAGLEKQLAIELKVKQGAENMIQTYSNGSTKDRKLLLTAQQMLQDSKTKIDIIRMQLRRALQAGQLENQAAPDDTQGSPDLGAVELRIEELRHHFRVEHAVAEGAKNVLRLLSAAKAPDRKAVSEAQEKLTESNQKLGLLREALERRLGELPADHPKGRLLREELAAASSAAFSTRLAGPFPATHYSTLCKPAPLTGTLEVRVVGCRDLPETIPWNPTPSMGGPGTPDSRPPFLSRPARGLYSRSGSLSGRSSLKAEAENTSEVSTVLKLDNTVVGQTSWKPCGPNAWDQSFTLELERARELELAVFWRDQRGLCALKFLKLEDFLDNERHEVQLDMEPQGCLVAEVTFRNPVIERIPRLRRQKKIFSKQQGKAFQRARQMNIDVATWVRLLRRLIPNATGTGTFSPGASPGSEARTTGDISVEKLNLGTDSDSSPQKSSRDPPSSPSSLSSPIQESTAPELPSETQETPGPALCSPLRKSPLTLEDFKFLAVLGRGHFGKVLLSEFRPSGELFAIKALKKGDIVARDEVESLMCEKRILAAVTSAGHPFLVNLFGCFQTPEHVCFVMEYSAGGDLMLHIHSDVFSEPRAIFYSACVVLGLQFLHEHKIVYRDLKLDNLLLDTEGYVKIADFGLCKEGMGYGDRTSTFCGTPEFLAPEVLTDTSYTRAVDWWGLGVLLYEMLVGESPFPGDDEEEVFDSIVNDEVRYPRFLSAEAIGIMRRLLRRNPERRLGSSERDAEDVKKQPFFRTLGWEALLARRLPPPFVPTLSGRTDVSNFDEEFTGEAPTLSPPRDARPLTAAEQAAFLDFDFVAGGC

OVCAR-3 = test: Antiproliferative activity against human OVCAR3 cells after 48 hrs by SRB assay; assay type: functional; conditions: OVCAR-3, 48 h
Outline: (§5)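 Run in the NCI screen of about 60 human tumour cell lines. Cells were exposed to compound for 48 h at five concentrations from 10^-8 to 10^-4 M, then fixed and stained for protein with sulforhodamine B. Absorbance was read at 515 nm. Percent growth was calculated from time-zero, untreated-control and treated readings, and replicate experiments were averaged.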

TK-10 = test: Antiproliferative activity against human TK10 cells after 48 hrs by SRB assay; assay type: functional; conditions: TK-10, 48 h; outline: as §5
MDA-MB-435 = test: Antiproliferative activity against human MDA-MB-435 cells after 48 hrs by SRB assay; assay type: functional; conditions: MDA-MB-435, 48 h; outline: as §5
UACC-257 = test: Antiproliferative activity against human UACC257 cells after 48 hrs by SRB assay; assay type: functional; conditions: UACC-257, 48 h; outline: as §5
HT-29 = test: Antiproliferative activity against human HT-29 cells after 48 hrs by SRB assay; assay type: functional; conditions: HT-29, 48 h; outline: as §5
MCF7 = test: Antiproliferative activity against human MCF7 cells after 48 hrs by SRB assay; assay type: functional; conditions: MCF7, 48 h; outline: as §5
EKVX = test: Antiproliferative activity against human EKVX cells after 48 hrs by SRB assay; assay type: functional; outline: as §5
SNB-19 = test: Antiproliferative activity against human SNB19 cells after 48 hrs by SRB assay; assay type: functional; conditions: SNB-19, 48 h; outline: as §5
CAKI-1 = test: Antiproliferative activity against human CAKI-1 cells after 48 hrs by SRB assay; assay type: functional; conditions: CAKI-1, 48 h; outline: as §5
SW-620 = test: Antiproliferative activity against human SW620 cells after 48 hrs by SRB assay; assay type: functional; conditions: SW-620, 48 h; outline: as §5

T1 sequence (P35968 whole entry): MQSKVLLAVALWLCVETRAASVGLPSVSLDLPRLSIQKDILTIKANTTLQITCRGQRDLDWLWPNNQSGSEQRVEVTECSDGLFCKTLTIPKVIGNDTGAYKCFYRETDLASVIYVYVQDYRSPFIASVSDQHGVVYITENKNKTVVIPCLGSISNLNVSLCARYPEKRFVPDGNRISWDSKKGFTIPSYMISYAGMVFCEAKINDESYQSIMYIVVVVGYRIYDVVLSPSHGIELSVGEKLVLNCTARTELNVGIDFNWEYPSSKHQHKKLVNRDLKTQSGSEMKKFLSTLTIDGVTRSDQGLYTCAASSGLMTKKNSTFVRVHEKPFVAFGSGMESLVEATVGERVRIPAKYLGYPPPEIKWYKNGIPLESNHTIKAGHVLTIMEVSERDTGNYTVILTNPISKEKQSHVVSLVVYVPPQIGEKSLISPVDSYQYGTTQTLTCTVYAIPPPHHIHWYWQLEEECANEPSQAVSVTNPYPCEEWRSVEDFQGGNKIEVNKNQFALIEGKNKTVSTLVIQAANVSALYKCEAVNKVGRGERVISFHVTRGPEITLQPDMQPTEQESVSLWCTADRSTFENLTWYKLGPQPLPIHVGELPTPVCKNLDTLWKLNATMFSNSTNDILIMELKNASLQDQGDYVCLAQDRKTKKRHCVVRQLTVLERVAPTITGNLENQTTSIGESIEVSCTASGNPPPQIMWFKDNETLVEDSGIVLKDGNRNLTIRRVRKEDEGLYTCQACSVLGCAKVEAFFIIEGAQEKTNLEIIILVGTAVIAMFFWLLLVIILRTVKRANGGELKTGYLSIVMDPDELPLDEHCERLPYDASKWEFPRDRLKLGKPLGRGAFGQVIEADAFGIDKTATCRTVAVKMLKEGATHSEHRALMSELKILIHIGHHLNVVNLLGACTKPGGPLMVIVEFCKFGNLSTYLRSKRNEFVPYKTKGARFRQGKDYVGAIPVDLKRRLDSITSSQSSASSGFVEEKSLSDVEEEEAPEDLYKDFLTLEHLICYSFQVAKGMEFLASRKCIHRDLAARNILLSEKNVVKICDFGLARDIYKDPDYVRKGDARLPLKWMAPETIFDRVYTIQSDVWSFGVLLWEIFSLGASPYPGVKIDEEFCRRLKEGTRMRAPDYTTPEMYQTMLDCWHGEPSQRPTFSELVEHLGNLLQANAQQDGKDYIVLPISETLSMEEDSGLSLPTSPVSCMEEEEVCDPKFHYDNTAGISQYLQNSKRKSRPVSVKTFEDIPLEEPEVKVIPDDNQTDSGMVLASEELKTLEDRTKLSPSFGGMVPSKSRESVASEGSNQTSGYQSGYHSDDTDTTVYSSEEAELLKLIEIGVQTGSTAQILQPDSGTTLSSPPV

Structure (SMILES) | IC50 [1] [µM] | inhibition (Focal adhesion kinase 1 [2]) | inhibition [3] | inhibition [4] | inhibition (Aurora kinase B [5]) | inhibition [6] | IC50 (Aurora kinase B [7]) [µM] | IC50 (Focal adhesion kinase 1 [8]) [µM] | inhibition [9] | inhibition [10] | inhibition [11] | inhibition [12] | inhibition [13] | IC50 [14] [µM] | IC50 [15] [µM] | inhibition [16] | further results
COc1ccc(Nc2nccc(-c3nc4ccccc4n3C)n2)cc1 | 44 | inactive | inactive | inactive | inactive | inactive | 62 | 27 | inactive | inactive | inactive | inactive | inactive | 75 | 15 | inactive | –
CCN(CC)CCNC(=O)c1c(C)[nH]c(/C=C2\C(=O)Nc3ccc(F)cc32)c1C [SUNITINIB] | – | – | – | – | – | – | – | – | – | – | – | – | – | – | – | – | GI50 (OVCAR-3): 3.2 µM; GI50 (TK-10): 6.3 µM; GI50 (MDA-MB-435): 2 µM; GI50 (UACC-257): 4 µM; GI50 (HT-29): 1.6 µM; GI50 (MCF7): 2 µM; GI50 (EKVX): 7.9 µM; GI50 (SNB-19): 10 µM; GI50 (CAKI-1): 0.63 µM; GI50 (SW-620): 1.3 µM
Cn1c(=O)c2ccc(-c3nc4ccccc4n3C)nc2n(C)c1=O | 85 | inactive | inactive | inactive | – | inactive | – | 92 | inactive | inactive | inactive | inactive | inactive | – | – | inactive | –
Cn1c(-c2ccnc(Nc3ccc(Cl)cc3)n2)nc2ccccc21 | 38 | inactive | inactive | inactive | – | inactive | – | 69 | inactive | inactive | inactive | inactive | inactive | 41 | – | inactive | –
Cn1c(-c2ccnc(Nc3ccccc3)n2)nc2ccccc21 | 13.4 | inactive | inactive | inactive | inactive | inactive | > 100 | 38 | inactive | inactive | inactive | inactive | inactive | > 100 | 60 | inactive | –
Cc1ccc(Nc2nccc(-c3nc4ccccc4n3C)n2)cc1 | 25 | inactive | inactive | inactive | – | inactive | – | 58 | inactive | inactive | inactive | inactive | inactive | – | – | inactive | –
CCOc1ccc(Nc2nccc(-c3nc4ccccc4n3C)n2)cc1 | > 100 | inactive | inactive | inactive | inactive | inactive | > 100 | > 100 | inactive | inactive | inactive | inactive | inactive | > 100 | > 100 | inactive | –
Cn1c(-c2ccnc(Nc3ccc(N4CCOCC4)cc3)n2)nc2ccccc21 | 69 | inactive | inactive | inactive | inactive | inactive | > 100 | 24 | inactive | inactive | inactive | inactive | inactive | > 100 | > 100 | inactive | –

The remaining molecules from weak to strong by IC50 [1], led by results:

IC50 [1] [µM] | inhibition (Focal adhesion kinase 1 [2]) | inhibition [3] | inhibition [4] | inhibition (Aurora kinase B [5]) | inhibition [6] | IC50 (Aurora kinase B [7]) [µM] | IC50 (Focal adhesion kinase 1 [8]) [µM] | inhibition [9] | inhibition [10] | inhibition [11] | inhibition [12] | inhibition [13] | IC50 [14] [µM] | IC50 [15] [µM] | inhibition [16] | Structure (SMILES) | further results
9.2 | – | – | – | – | – | 11.1 | 11.4 | – | – | – | – | – | > 100 | 12 | – | Cn1c(-c2ccnc(Nc3ccc(O)cc3)n2)nc2ccccc21 | –
7.5 | – | – | – | – | – | 7 | 10.4 | – | – | – | – | – | > 100 | 6 | – | Cn1c(-c2ccnc(Nc3ccc(O)c(Cl)c3)n2)nc2ccccc21 | –
3.2 | – | – | – | – | – | 5.5 | 5.2 | – | – | – | – | – | > 100 | 3.7 | – | Cn1c(-c2ccnc(Nc3cccc(O)c3)n2)nc2ccccc21 | –
